HKDC1 inhibitor: inhibitors of human hexokinase HKDC1; recombinant HKDC1, G6PDH/diaphorase resazurin coupled fluorescence; AID 493160; inhibition, % at 20 µM; actives 0.16% (n = 340,000); Q2TB90;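 active = inhibition above about 35% when tested at 20 µM, limit read from the data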;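 also: plate controls were DMSO wells with enzyme for no effect and DMSO wells lacking enzyme for full effect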
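Test system: recombinant HKDC1 (HK5) hexokinase enzyme, produced in-house / Doses: 20 µM test compound, 1% DMSO / Timing: 90 min, room temperature / Detection: G6PDH/diaphorase-coupled fluorescence, 1 mM NADP, 100 µM resazurin, 525/613 nm / Control set: DMSO wells with and without enzyme mix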
PfG6PD inh: PfG6PD (Plasmodium falciparum) enzyme inhibition. PfGluPho enzyme, NADPH resazurin-diaphorase fluorescence. inhibition, % at 20 µM. actives 0.78% (n = 350,000). AID 504690;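 active = inhibition reaching at least a set limit at 20 µM in the primary screen, cut at about 59% in these data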;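 also: 0% = DMSO wells with substrate and 100% = DMSO wells lacking glucose-6-phosphate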
PKA-R2B activ: activates the human PKA-R2B holoenzyme complex | P22694+P31323 | PKA-R2B holoenzyme dissociation, Cy5-IP20 fluorescence polarization; R2B truncated from residue 108, S112A mutant; 0% DMSO only, 100% 113 µM cGMP | activation, % at 11.4 µM | actives 0.079% (n = 340,000) | AID 504700;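 active = activation above a cutoff set at the mean over all compounds plus 3 SD, cut at about 18% in these data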;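 also: higher means more holoenzyme dissociation and a rise in polarization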
Target sequence (P31323 whole entry, looked up, other chains not shown, the tested form may be a part): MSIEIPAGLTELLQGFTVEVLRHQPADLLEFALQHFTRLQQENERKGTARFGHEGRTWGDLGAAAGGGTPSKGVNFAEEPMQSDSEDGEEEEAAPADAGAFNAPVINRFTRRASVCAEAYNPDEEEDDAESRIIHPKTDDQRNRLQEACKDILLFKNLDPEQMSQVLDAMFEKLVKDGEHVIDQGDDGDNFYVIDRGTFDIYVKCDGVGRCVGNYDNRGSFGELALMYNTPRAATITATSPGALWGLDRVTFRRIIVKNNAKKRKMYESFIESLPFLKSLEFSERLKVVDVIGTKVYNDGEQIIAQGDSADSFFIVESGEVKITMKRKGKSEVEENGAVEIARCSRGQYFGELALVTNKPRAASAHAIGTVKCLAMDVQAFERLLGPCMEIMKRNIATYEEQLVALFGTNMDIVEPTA
ATG4B inhibitor: blocks human ATG4B protease cleavage of LC3 substrate; inhibition, % at 8.33 µM; ATG4B cleavage of LC3-PLA2, NBD-HPC fluorescence, 1 h; AID 504462; Q9Y4P1; actives 0.51% (n = 340,000); in the data active = inhibition above about 40%
PKA-R1A act: activates the PKA-R1A holoenzyme complex | PKA-R1A dissociation, Cy5-IP20 fluorescence polarization; scaled: DMSO 0%, 113 µM cGMP 100% | actives 0.083% (n = 340,000) | activation, % at 11.4 µM | AID 504707;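 active = percent activation above the mean of all tested compounds plus 3 SD, cut at about 19% in these data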;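 also: higher means more PKAc released from R1A so a rise in polarization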
T cell modulator: T cell immune modulation candidate. 2C CD8+ T cell-vesicle binding, flow cytometry; stronger effect = lower value. response (vesicle binding), % at 7 µM. actives 0.068% (n = 330,000);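 active = response, share of CD8 T cells binding vesicles, and their 90th percentile fluorescence all below set limits, cut at about 80% in these data, passing the limit was not always enough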;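 also: values below 100% mean blocked vesicle binding to the CD8+ T cells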
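Incubation: binding step 1.5 h, 37 °C, antibody labelling 20 min, ice; system: murine 2C transgenic CD8+ T lymphocytes; technique: cytometric PE anti-B7-1 and Alexa647 anti-CD8 signals after 1% paraformaldehyde fixation; also added: QL9-charged Drosophila Ld/ICAM-1/B7-1 vesicles; control set: naked versus QL9-loaded vesicles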
PfG6PD confirm: confirmation of Plasmodium falciparum G6PD inhibitors; inhibition, % at 20 µM; shares compounds with PfG6PD inh; recombinant PfGluPho, NADPH-diaphorase-resazurin fluorescence; AID 504753; actives 34% (n = 2,400);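 active = inhibition of at least 50% at 20 µM in any single replicate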;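 also: 0% = DMSO with substrate and 100% = DMSO lacking glucose-6-phosphate substrate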
Diaph ctr 10uM: diaphorase inhibition or oxidation at 10 uM NADPH; diaphorase-coupled resazurin reduction, fluorescence, NADPH 10 uM; shares compounds with PfG6PD inh; inhibition, % at 20 µM; actives 39% (n = 820);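 active = average inhibition reaching 50% or more with the compound at 20 µM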;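 also: resorufin red fluorescence formed as diaphorase reduces resazurin using NADPH; 0% = DMSO with enzyme and 100% = DMSO without enzyme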
Diaphorase 30uM: counter-screen for P. falciparum G6PD inhibitors: diaphorase inhibitors, oxidizers. shares compounds with PfG6PD inh. Diaphorase/resazurin coupled assay, resorufin fluorescence, 30 uM NADPH. inhibition, % at 20 µM. actives 29% (n = 820). AID 504863;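 active = inhibition averaging 50% or more, tested at 20 µM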;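 also: 0% = DMSO with enzyme and 100% = DMSO wells lacking diaphorase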
R2B FP artifact: FP assay interference, PKA-R2B counter-screen | shares compounds with PKA-R2B activ | FP artifact counterscreen, fluorescence polarization | activation, % at 11.4 µM | actives 6% (n = 270); in the data active = activation above about 20%;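 also: Cy5 labelled IP20 peptide probe with compound but no PKA protein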
PKA-R2B confirm: PKA-R2B complex activation, confirmation. actives 9% (n = 270). fluorescence polarization. shares compounds with PKA-R2B activ. AID 504797. activation, % at 11.4 µM; in the data active = activation above about 19%
Target sequence (P31323 whole entry, looked up): as the sequence (P31323 whole entry, looked up, other chains not shown, the tested form may be a part) above
R1A FP artifact: fluorescence polarization artifact in PKA-R1A activator counter-screen; Cy5-IP20 peptide alone, fluorescence polarization artifact counterscreen; shares compounds with PKA-R1A act; activation, % at 11.4 µM; actives 7% (n = 280); AID 504799;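 active = mean activation over triplicate runs exceeds the adjusted cutoff derived for the parent primary screen, cut at about 19% in these data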;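 also: no PKA protein present so any polarization rise reflects compound interference; 0% = tracer peptide mix alone and 100% = mix with added PKA catalytic subunit; higher means stronger polarization artifact and likely false positive in parent screen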
PKA-R1A act conf: PKA-R1A complex activation, confirmation | shares compounds with PKA-R1A act | Cy5-IP20 fluorescence polarization, PKA-R1A holoenzyme dissociation | activation, % at 11.4 µM | actives 9% (n = 280) | AID 504800;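 active = mean activation over replicate wells exceeds the adjusted hit threshold taken from the earlier primary screen, cut at about 20% in these data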;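 also: 0% = holoenzyme mix with DMSO only and 100% = cGMP-activated control wells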
An asterisk follows results filed as active; i = inactive; · = no result shown. Hits are enriched below; roughly 1.6% of the tested compounds scored in any of these assays.

SMILES	HKDC1 inhibitor	PfG6PD inh	PKA-R2B activ	ATG4B inhibitor	PKA-R1A act	T cell modulator	PfG6PD confirm	others
Nc1ccccc1C(=O)OCc1ccc([N+](=O)[O-])cc1	-7	2	0	-9	16	310	·
NC1CCc2cc(O)c(O)cc2C1 (configuration not stated)	-1	69*	-13	5	-6	394	76*	Diaph ctr 10uM=-2;Diaphorase 30uM=6
Cc1nc2ccccc2c(=O)n1-c1ccc(Br)cc1[N+](=O)[O-]	14	-14	-4	-5	-11	730	·
O=C1Nc2ccc(Br)cc2C(c2ccc(Cl)cc2)=NC1O (configuration not stated)	5	100*	16	-7	-1	226	75*	Diaph ctr 10uM=83*;Diaphorase 30uM=67*
C#CCNc1ccncc1S(=O)(=O)NC(=O)NC(C)C	-3	8	20*	-8	10	131	·	R2B FP artifact=2;PKA-R2B confirm=2
COC(=O)C1=C(c2c(C)noc2C)C[C@@H]2CC[C@H]1N2C(=O)NC(C)C	-1	3	-5	-8	4	i	·
O=C(c1cc(-c2ccc(Cl)cc2)n(-c2ccc(Cl)cc2Cl)n1)N1CCOCC1	-3	82*	6	-12	-5	163	25
COc1ccc(OC)c(N2C(=O)NC(=O)/C(=C/c3ccc([N+](=O)[O-])s3)C2=O)c1	6	62*	2	0	-6	451	38
COc1cc(/C=C2\C(=O)NC(=O)N(c3ccccc3)C2=O)c([N+](=O)[O-])cc1OC	-1	31	-3	-2	6	·	·
CCCC(=O)Nc1ccc(N2CCN(CC)CC2)c(Cl)c1	-2	26	-15	1	5	268	·
C=CCn1c(O)c(C(CC)=NCCC2=CCCCC2)c(=O)[nH]c1=O	-1	-23	-13	7	-5	491	·
COc1cccc(C)c1NC1=NCCO1	·	-20	-11	·	10	·	·
COc1cc(O)c(C(=O)O)c(-c2cc(O)c(O)cc2C)c1	1	105*	-7	-8	-5	406	107*	Diaph ctr 10uM=38;Diaphorase 30uM=25
CNC(=O)Oc1cccc(-c2cn3cc(Cl)ccc3n2)c1	-7	61*	-2	0	-17	188	17
Clc1ccc(-c2nc3ccc(Cl)cn3c2CN2CCCCC2)cc1	1	48	-4	8	1	215	·
Clc1ccc(-c2nc3ccc(Cl)cn3c2CN2CCOCC2)cc1	-5	60*	-5	9	10	221	33
CC(=NCc1ccco1)c1c(O)n(-c2ccc(C)cc2)c(=O)[nH]c1=O	0	-4	-2	-10	-5	567	·
COC(=O)c1cn(C(=O)c2cccc3ccccc23)c2ccccc12	0	24	-2	-3	-2	i	·
CCCCCCCCn1sccc1=O	7	92*	2	11	2	326	78*	Diaph ctr 10uM=-9;Diaphorase 30uM=-9
CNC(=O)Oc1ccc(-c2cn3cc(C)ccc3n2)cc1	17	62*	-1	-1	-8	252	47
CC1CCN(C(CC(=O)c2ccccc2)C(=O)c2ccccc2)CC1 (configuration not stated)	1	94*	-5	-4	-3	·	0
CCCC(=O)NC1=C(N2CC2)C(=O)C(NC(=O)CCC)=C(N2CC2)C1=O	10	81*	5	1	0	·	94*	Diaph ctr 10uM=85*;Diaphorase 30uM=82*
O=C(c1cc([N+](=O)[O-])ccc1N1CCNCC1)N1CCOCC1	-9	7	-5	-10	0	i	·
CN1c2ccc([N+](=O)[O-])cc2CC2(C(=O)NC(=O)N(c3ccc(Br)cc3)C2=O)C1c1ccccc1 (configuration not stated)	7	3	3	14	-1	577	·
COC(=O)C1=C(c2cc3ccccc3o2)C[C@@H]2CC[C@H]1N2C(=O)N1CCOCC1	0	-2	-5	-6	3	466	·
SMILES	HKDC1 inhibitor	PfG6PD inh	PKA-R2B activ	ATG4B inhibitor	PKA-R1A act	T cell modulator	PfG6PD confirm	others
O=C(c1ccc(-c2ccccc2)cc1)C1CCCN(Cc2ccn[nH]2)C1 (configuration not stated)	-8	16	0	25	-4	139	·
COC(=O)C1=C(c2c(C)noc2C)C[C@@H]2CC[C@H]1N2C(=O)N1CCCC1	0	-4	-7	-4	20*	i	·	R1A FP artifact=3;PKA-R1A act conf=3
c1ccc(-c2nc(N3CCOCC3)s[n+]2-c2ccccc2)cc1	-12	59*	4	-10	-8	305	73*	Diaph ctr 10uM=-24;Diaphorase 30uM=-25
O=C(Cn1ncc2c3ccccc3n(Cc3ccc(F)cc3)c2c1=O)N1CCC2(CC1)OCCO2	1	1	-3	1	-5	223	·
CCOC(=O)c1ccccc1NC(=O)c1c(O)[nH]c(=S)[nH]c1=O	-3	-11	1	6	19*	·	·	R1A FP artifact=1;PKA-R1A act conf=1
C#C[C@]1(O)CC[C@H]2[C@@H]3[C@H](O)C[C@H]4C[C@@H](O)CC[C@]4(C)[C@H]3CC[C@@]21C	·	-9	-2	·	-3	·	·
CCn1c(C)c(C(=O)Nc2ccc(OC)cc2)c2cc(OC)ccc21	0	66*	-6	-6	-11	206	26
O=C(c1ccccc1)C(CN1CCCC1)c1ccccc1 (configuration not stated)	10	-6	-11	-2	-1	326	·
O=C1NC(=O)N(c2ccc3c(c2)OCO3)C(=O)/C1=C/c1cccs1	-3	67*	-2	-10	9	229	45

Bioassay records deposited in PubChem BioAssay by several laboratories.
